In the library only some 1.8% were active in any assay of this set; here they are far more common.
NPY Y1 blocker: NPY-Y1 receptor antagonists, primary screen, cell-based; HEK293-CNG Y1 cells, membrane potential fluorescence; NPY at EC95, then isoproterenol; AID 1040, 2008; actives 1% (n = 200,000); inhibition, % at 3.6 µM;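 active = inhibition above the campaign mean inhibition of all tested compounds plus 3 SD, cut at about 20% in these data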
Target sequence (P25929 whole entry, looked up): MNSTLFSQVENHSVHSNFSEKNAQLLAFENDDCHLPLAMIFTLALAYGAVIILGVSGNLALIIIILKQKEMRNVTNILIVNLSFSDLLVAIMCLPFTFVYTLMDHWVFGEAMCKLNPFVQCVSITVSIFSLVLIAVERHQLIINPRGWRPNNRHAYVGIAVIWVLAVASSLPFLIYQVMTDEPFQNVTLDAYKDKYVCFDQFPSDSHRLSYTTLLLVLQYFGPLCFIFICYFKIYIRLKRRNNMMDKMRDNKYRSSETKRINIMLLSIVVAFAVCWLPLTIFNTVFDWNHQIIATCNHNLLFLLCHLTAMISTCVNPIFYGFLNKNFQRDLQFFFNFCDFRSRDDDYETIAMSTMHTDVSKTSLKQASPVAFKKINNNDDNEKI
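material = HEK293 cells with Y1 receptor plus CNG channel | also added = NPY 25 nM then isoproterenol 1 µM plus Ro 20-1724 25 µM | schedule = dye 3 h, compound 60 min room temperature, stimulation 45 min | measured by = membrane potential fluorescence | benchmarks = high control isoproterenol alone, low control NPY with isoproterenol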
NPY-Y1 PAM-ag: NPY-Y1 receptor potentiators or agonists, primary screen, cell-based; Neuropeptide Y receptor type 1 (Homo sapiens), P25929; NPY-Y1 expressing cells, potentiator/agonist activation; activation, % at 3.6 µM; actives 0.37% (n = 220,000); AID 1304, 2008; in the data active = activation above about 33%, passing the limit was not always enough;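 also: cells stimulated with NPY at EC10 then isoproterenol at EC100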
NPY2 pot ag: NPY-Y2 potentiators or agonists, primary screen, cell-based | actives 0.45% (n = 220,000) | activation, % at 3.6 µM | Neuropeptide Y receptor type 2 (Homo sapiens), P49146 | cells expressing NPY-Y2, potentiator/agonist read-out; in the data active = activation above about 27%;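 also: cells stimulated with NPY near EC25 plus isoproterenol at EC100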
Target sequence (P49146 whole entry, looked up): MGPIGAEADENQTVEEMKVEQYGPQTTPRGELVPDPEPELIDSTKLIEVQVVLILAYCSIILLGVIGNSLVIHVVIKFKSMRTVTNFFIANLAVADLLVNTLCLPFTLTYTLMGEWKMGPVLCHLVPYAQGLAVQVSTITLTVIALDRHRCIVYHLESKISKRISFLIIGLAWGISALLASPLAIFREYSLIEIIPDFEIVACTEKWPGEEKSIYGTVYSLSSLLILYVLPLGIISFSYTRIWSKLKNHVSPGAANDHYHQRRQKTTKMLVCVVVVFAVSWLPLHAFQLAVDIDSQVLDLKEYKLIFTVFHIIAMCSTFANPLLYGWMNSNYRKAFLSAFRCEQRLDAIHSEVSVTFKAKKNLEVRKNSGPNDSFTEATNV
NPY Y2 blocker: NPY-Y2 receptor antagonists, primary screen, cell-based | NPY-Y2 expressing cells, antagonist mode | inhibition, % at 2.7 µM | actives 0.99% (n = 140,000) | AID 793, 2007 | Neuropeptide Y receptor type 2 (Homo sapiens), P49146; in the data active = inhibition above about 17%
NPY-Y1 confirm: NPY-Y1 potentiators or agonists, confirmation, cell-based | actives 20% (n = 280) | activation, % at 3.6 µM | shares compounds with NPY-Y1 PAM-ag | cell-based NPY-Y1 potentiator/agonist assay; in the data active = activation above about 45%;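 also: cells challenged with NPY at its EC10 plus isoproterenol stimulus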
NPY-Y2 counter: NPY-Y2 potentiators or agonists, counter-screen for NPY-Y1 potentiator project, cell-based, fluorescence; shares compounds with NPY-Y1 PAM-ag; activation, % at 3.6 µM; AID 1649, 2009; HEK293-CNG cells, membrane-potential fluorescence (FLIPR), 1536-well; actives 20% (n = 280)
NPY-Y1 ag: NPY-Y1 direct agonists without NPY, confirmation, counter-screen for NPY-Y1 potentiator project, cell-based, fluorescence; shares compounds with NPY-Y1 PAM-ag; HEK293 Y1-CNGC, membrane potential fluorescence, agonist mode; activation, % at 3.6 µM; actives 50% (n = 280);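 active = percent activation above the mean of DMSO-only control wells plus 3 SD of those wells, cut at about 18% in these data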;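 also: cells challenged with isoproterenol plus Ro 20-1724 with no NPY in test wells; Y1 agonism lowers isoproterenol-driven cAMP and reduces probe fluorescence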
NPY-Y2 ag: NPY-Y2 direct agonists without NPY, counter-screen for NPY-Y1 potentiator project, cell-based, fluorescence; activation, % at 3.6 µM; actives 67% (n = 280); HEK293 Y2-CNGC, membrane potential fluorescence, agonist mode; shares compounds with NPY-Y1 PAM-ag;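 active = activation above the solvent-only control wells' mean plus 3 SD, cut at about 11% in these data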;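 also: agonism lowers cAMP so well fluorescence drops in active wells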
CNGC counter: CNGC cAMP sensor activity inhibitors, counter-screen for NPY-Y1 potentiator/agonist project, cell-based, HEK293-CNG parental, membrane potential fluorescence, Y1 set; shares compounds with NPY-Y1 PAM-ag; isoproterenol cAMP; inhibition, % at 3.6 µM; actives 42% (n = 280);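 active = inhibition above the mean of stimulated solvent-only control wells plus 3 SD, cut at about 22% in these data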
NPY-Y2 pot conf: NPY-Y2 potentiators or agonists, confirmation, cell-based; activation, % at 3.6 µM; AID 1539, 2009; actives 20% (n = 450); shares compounds with NPY2 pot ag; cell-based NPY-Y2 potentiator/agonist assay
NPY-Y1 potentiator: NPY-Y1 potentiators or agonists, counter-screen for NPY-Y2 potentiator project, cell-based, fluorescence. shares compounds with NPY2 pot ag. Y1 HEK293-CNG cells, membrane potential fluorescence. activation, % at 3.6 µM. actives 20% (n = 450); in the data active = activation above about 45%;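 also: cells stimulated with submaximal NPY then isoproterenol with phosphodiesterase inhibitor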
NPY-Y1 ag 2: NPY-Y1 direct agonists, selectivity assay for NPY-Y2 potentiator project, cell-based, fluorescence; shares compounds with NPY2 pot ag; HEK293 Y1-CNGC, membrane potential fluorescence, agonism; activation, % at 3.6 µM; actives 37% (n = 450);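 active = activation above the mean of DMSO-only control wells plus 3 SD, cut at about 18% in these data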;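 also: cells stimulated with 1 µM isoproterenol plus the PDE inhibitor Ro 20-1724; Y1 agonists lower the membrane potential dye signal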
CNGC inhibitor: CNGC cAMP sensor activity inhibitors, counter-screen for NPY-Y2 potentiator project, cell-based, HEK293-CNG parental, membrane potential fluorescence. isoproterenol cAMP. actives 32% (n = 450). shares compounds with NPY2 pot ag. AID 1703, 2009. inhibition, % at 3.6 µM;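 active = inhibition above the control-well mean plus 3 SD of those wells, cut at about 22% in these data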
NPY-Y2 ag 2: NPY-Y2 direct agonists, counter-screen for NPY-Y2 potentiator project, cell-based, fluorescence. actives 56% (n = 450). activation, % at 3.6 µM. HEK293 Y2/CNGC cells, membrane potential fluorescence, agonist mode. shares compounds with NPY2 pot ag;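 active = activation above the mean of solvent-only control wells plus 3 SD, cut at about 10% in these data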;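 also: cells stimulated by isoproterenol with no NPY added so direct agonism is tested; agonism lowers probe fluorescence through less cAMP and CNG channel opening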
A number is an active result; n = inactive; x = no result given. Rule as the data show it, unless noted: active = activation above about 33%; inactive = the rest.

SMILES	NPY Y1 blocker	NPY-Y1 PAM-ag	NPY2 pot ag	NPY Y2 blocker	NPY-Y1 confirm	NPY-Y2 counter	NPY-Y1 ag	NPY-Y2 ag	CNGC counter	others
CC(C)c1nnc(SCC(=O)NCc2ccco2)n1C	n	n	n	n	x	x	x	x	x
CC1CCN(c2ncnc3ccccc23)CC1	n	40	n	n	n	n	n	n	n
CCCCNC(=O)c1onc(CSc2ccc(C)c(C)c2)c1C(=O)O	n	n	n	n	x	x	x	x	x
O=C(COc1ccc(S(=O)(=O)NC2CCCCC2)cc1Cl)N1CCN(c2ccccc2)CC1	n	41	n	n	n	n	n	n	n
CCOC(=O)Nc1nnc(-c2cccc(OC)c2)s1	n	n	49	n	x	x	x	x	x	NPY-Y2 pot conf=n;NPY-Y1 potentiator=n;NPY-Y1 ag 2=25;CNGC inhibitor=n;NPY-Y2 ag 2=n
CC(C)(C)N(Cc1cc2ccccc2[nH]c1=O)C(=O)c1cccnc1	n	n	85	n	x	x	x	x	x	NPY-Y2 pot conf=n;NPY-Y1 potentiator=n;NPY-Y1 ag 2=n;CNGC inhibitor=n;NPY-Y2 ag 2=n
CCOC(=O)N1CCN(CC(O)COCc2ccccc2)CC1 (configuration not stated)	n	n	n	n	x	x	x	x	x
Nc1ccccc1NC1CCCCC1	n	n	36	x	x	x	x	x	x	NPY-Y2 pot conf=n;NPY-Y1 potentiator=n;NPY-Y1 ag 2=n;CNGC inhibitor=26;NPY-Y2 ag 2=24
O=C(CCOc1ccccc1F)N1CCN(c2ccccc2O)CC1	n	n	n	x	x	x	x	x	x
O=C(NC1CCC(O)CC1)c1ccc(-c2ccc([N+](=O)[O-])cc2)o1 (configuration not stated)	x	n	n	x	x	x	x	x	x
O=C1N(C2CCCC2)C[C@@H]2C[C@@H](c3cn[nH]c3-c3ccc(Cl)cc3)N3CCC[C@@]123	n	39	n	x	49	n	32	31	42
COc1ccc(NS(=O)(=O)c2ccc(OC)c(N(C)S(=O)(=O)c3ccc(Cl)cc3)c2)cc1	n	n	35	n	x	x	x	x	x	NPY-Y2 pot conf=n;NPY-Y1 potentiator=n;NPY-Y1 ag 2=n;CNGC inhibitor=n;NPY-Y2 ag 2=n
N#Cc1nc(Cc2ccccc2)oc1N1CCN(c2ccccc2)CC1	n	n	n	n	x	x	x	x	x
Cc1ccc(CS/C(Nc2ccccc2C)=C(\C#N)C(=O)NCc2ccco2)c(C)c1	n	n	n	n	x	x	x	x	x
COc1ccccc1Oc1ccc(-c2cnc3ccccc3n2)cc1[N+](=O)[O-]	n	47	n	x	n	n	38	21	n
O=C(CN1CCCCC1)NCC1(c2ccccc2)CCCC1	n	n	n	x	x	x	x	x	x
CC(C)N=C1NN=C(c2ccc(Cl)c(Cl)c2)CS1	n	49	n	x	n	n	n	n	n
O=C1C=C(NCc2ccc(Cl)c(Cl)c2)CC1	n	n	n	n	x	x	x	x	x
C=CCc1ccc(O)c(-c2cc(CC=C)ccc2O)c1	n	33	n	x	n	n	n	16	n
N#C/C(=C(/O)c1ccc([N+](=O)[O-])s1)c1nc2ccccc2[nH]1	x	48	n	x	n	n	n	28	n
COc1ccccc1N(CC(=O)Nc1cccc(C(F)(F)F)c1)S(C)(=O)=O	n	n	n	x	x	x	x	x	x
O=C1CN(C(=O)COC(=O)CCSc2ccccc2Cl)c2ccccc2N1	n	n	n	n	x	x	x	x	x
COc1ccc(-c2c[n+](CC(=O)c3ccccc3)c3n2CCCCC3)cc1	x	n	n	x	x	x	x	x	x
CC(C)OC(=O)C(C)Nc1n[nH]c(=S)[nH]c1=O (configuration not stated)	n	n	73	x	x	x	x	x	x	NPY-Y2 pot conf=n;NPY-Y1 potentiator=n;NPY-Y1 ag 2=n;CNGC inhibitor=n;NPY-Y2 ag 2=11
CCc1ccc2[nH]c(=O)c(CN(Cc3ccccc3)C(=O)Nc3ccccc3OC)cc2c1	n	n	n	n	x	x	x	x	x
SMILES	NPY Y1 blocker	NPY-Y1 PAM-ag	NPY2 pot ag	NPY Y2 blocker	NPY-Y1 confirm	NPY-Y2 counter	NPY-Y1 ag	NPY-Y2 ag	CNGC counter	others
COc1ccc(C)cc1N=Nc1ccc(O)c2ncccc12	n	47	n	x	49	42	57	53	51
CN(CCO)c1cc(N2CCCCC2)c2nonc2c1[N+](=O)[O-]	n	n	n	x	x	x	x	x	x
Cc1csc(-c2cnn(-c3ccccc3)c2NC(=O)c2cccc(C(F)(F)F)c2)n1	n	n	n	n	x	x	x	x	x
CCn1nc(C)c(C2C(C#N)=C(N)OC3=C2C(=O)CC(C)(C)C3)c1C (configuration not stated)	n	n	n	n	x	x	x	x	x
COC(=O)c1cc(C(=O)c2ccc(Cl)cc2)n2c(=O)/c(=C\N(C)C)sc12	n	35	n	x	n	n	19	12	n
CC(C)c1cccc(C(C)C)c1NC(=O)c1ccccc1	n	n	n	x	x	x	x	x	x
O=C(/C=C/c1ccc([N+](=O)[O-])cc1)NCCc1ccc(F)cc1	n	n	46	x	x	x	x	x	x	NPY-Y2 pot conf=n;NPY-Y1 potentiator=n;NPY-Y1 ag 2=n;CNGC inhibitor=n;NPY-Y2 ag 2=n
Cc1ccc(NC(=O)COC(=O)c2ccc([N+](=O)[O-])o2)cc1S(=O)(=O)N1CCCCC1	n	41	n	x	n	n	n	n	n
c1ccc(CSc2nc3ncncc3[nH]2)cc1	x	n	48	x	x	x	x	x	x	NPY-Y2 pot conf=n;NPY-Y1 potentiator=n;NPY-Y1 ag 2=n;CNGC inhibitor=n;NPY-Y2 ag 2=19

Screens as filed in PubChem BioAssay.
